Screening data deposited in PubChem by several laboratories.
Hits are enriched below; roughly 1.8% of the tested compounds scored in any of these assays.
HNF4A DNA FP – change in binding of human HNF4A to DNA, primary screen, biochemical, fluorescence polarization, FITC-DNA | Hepatocyte nuclear factor 4-alpha (Homo sapiens), P41235 | 1 h | activity change, % at 10 µM | 360,000 compounds, 0.3% hits | AID 1224865, 2016; in the data active = activity change above about 30%, passing the limit was not always enough
Rpn11 block – Rpn11 (PSMD14) deubiquitinase inhibitors, primary screen, biochemical, fluorescence polarization, uHTS. 26S proteasome non-ATPase regulatory subunit 14 (Homo sapiens), O00487. human 26S proteasome, Ub4-pepOG fluorescence polarization; 20S core pre-blocked with epoxomicin. calls only at 20 µM. 360,000 compounds, 0.59% hits;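 active = inhibition at 20 µM, scaled to each plate's controls, above about 33%, limit read from the data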
SENP1 inh – human SENP1 catalytic domain inhibitors, primary screen, biochemical, FRET, uHTS | recombinant SENP1 catalytic domain, CyPet-SUMO1-YPet FRET cleavage | inhibition, % at 10 µM | 360,000 compounds, 0.21% hits | Sentrin-specific protease 1 (Homo sapiens), Q9P0U3;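 active = inhibition at least 30% at 10 µM, raw YFP signal under a set limit, fluorescence ratio 0.5 to 1.5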;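 note: 0% = enzyme with DMSO and 100% = no enzyme wells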
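Assay system – human recombinant His6-tagged SENP1 catalytic domain enzyme · Input – SENP1 enzyme, 20 pM final · Buffer or medium – Tris pH 8 buffer plus EDTA, NaCl, BME, BSA, NP40, catalase · Schedule – 50 min reaction at room temperature · Technique – FRET read of cyan and yellow fluorescence · Control set – no-enzyme wells low, DMSO-plus-enzyme wells high control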
UBC9 SUMO inh – inhibitors of in vitro SUMOylation cascade, primary screen, biochemical, HTRF, uHTS | SUMO-conjugating enzyme UBC9 (Homo sapiens), P63279 | HTRF SUMOylation assay, SAE1/SAE2 + UBC9 | inhibition, % at 35 µM | 290,000 compounds, 0.36% hits | AID 2006, 2009; in the data active = inhibition above about 50%, passing the limit was not always enough
Target sequence (P63279 whole entry, looked up): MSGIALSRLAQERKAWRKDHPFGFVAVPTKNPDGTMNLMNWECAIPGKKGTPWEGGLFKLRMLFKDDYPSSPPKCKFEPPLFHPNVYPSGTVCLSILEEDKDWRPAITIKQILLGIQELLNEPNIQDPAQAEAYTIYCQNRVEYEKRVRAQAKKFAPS
CSN inh – inhibitors of CSN-mediated cullin deneddylation, primary screen, biochemical, fluorescence polarization, uHTS; Purified CSN, SCF-Nedd8-OG deneddylation; inhibition, % at 12.5 µM; 360,000 compounds, 0.38% hits;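 active = pattern-corrected inhibition above about 35%, with an unprinted fluorescence ratio check between 0.5 and 1.5, limit read from the data, passing the limit was not always enough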;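 note: 0% = enzyme with substrate and 100% = substrate without enzyme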
Target sequence (Q92905 whole entry, looked up, one chain of several): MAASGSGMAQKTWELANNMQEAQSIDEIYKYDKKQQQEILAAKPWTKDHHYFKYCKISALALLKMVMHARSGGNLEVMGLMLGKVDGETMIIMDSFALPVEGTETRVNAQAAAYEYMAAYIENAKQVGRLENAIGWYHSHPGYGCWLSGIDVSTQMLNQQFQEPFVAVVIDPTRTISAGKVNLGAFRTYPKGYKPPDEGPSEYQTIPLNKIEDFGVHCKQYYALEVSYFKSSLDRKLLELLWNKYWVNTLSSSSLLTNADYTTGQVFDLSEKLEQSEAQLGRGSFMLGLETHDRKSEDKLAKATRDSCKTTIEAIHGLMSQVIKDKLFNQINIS
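Detection – fluorescence polarization · System – HEK293T-derived human Csn5 enzyme · Controls – substrate-only high control, full reaction low control · Timing – 90 min, room temperature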
TPT1 inhibitor – Candida albicans TPT1 enzyme inhibitors, primary screen, biochemical, fluorescence polarization; 300,000 compounds, 0.81% hits; tRNA 2'-phosphotransferase TPT1 (Candida albicans SC5314); recombinant caTPT1, FP RNA substrate dephosphorylation; AID 1962, 2009; inhibition, % at 5 µM;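 active = inhibition above the mean of all tested compounds plus 3 SD, set per screening campaign, cut at about 24% in these data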;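 note: plate controls were DMSO alone for no effect and ferristatin control at 100 nM for full effect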
caTPT1 confirm – Candida albicans TPT1 inhibitors, confirmation, biochemical, fluorescence polarization, triplicate; 2,400 compounds, 74% hits; recombinant caTPT1, RNase T1 coupled; inhibition, % at 5 µM; shares compounds with TPT1 inhibitor;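 active = inhibition above the primary screen limit, the mean inhibition of all tested compounds plus 3 SD, cut at about 25% in these data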
RNase T1 counter – RNase T1 inhibitors, counter-screen for TPT1 inhibitor project, biochemical, fluorescence polarization | shares compounds with TPT1 inhibitor | RNase T1 cleavage, 1536-well | inhibition, % at 5 µM | 2,400 compounds, 83% hits;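 active = inhibition above the solvent-only control well mean plus 3 SD, limit set per screening run, cut at about 23% in these data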;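 note: plate controls were DMSO wells with enzyme for no effect and wells without RNase T1 for full effect; inhibitors block cleavage so intact labeled substrate keeps polarization high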
Target sequence (P00651 whole entry, looked up): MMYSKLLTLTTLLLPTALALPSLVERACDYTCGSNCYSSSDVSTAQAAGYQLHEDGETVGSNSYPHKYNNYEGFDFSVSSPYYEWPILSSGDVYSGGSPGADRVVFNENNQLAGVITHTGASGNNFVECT
Rpn11 confirm – Rpn11 (PSMD14) deubiquitinase inhibitors, confirmation, biochemical, fluorescence polarization, single concentration | shares compounds with Rpn11 block | purified human 26S proteasome, Ub4-pepOG fluorescence polarization; proteasome pretreated with epoxomicin | inhibition, % at 20 µM | 1,900 compounds, 29% hits | AID 602318, 2012
MMP-2 counter-1 – MMP-2 enzyme inhibition, confirmation, counter-screen for RPN11 inhibitor project, biochemical, fluorescence, single concentration | shares compounds with Rpn11 block | recombinant MMP-2, FRET peptide cleavage fluorescence | inhibition, % at 20 µM | 1,900 compounds, 4% hits;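 note: human MMP-2 activated beforehand with APMA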
Thrombin FP – bovine thrombin protease inhibition, confirmation, counter-screen for Rpn11 inhibitor project, biochemical, fluorescence polarization, single concentration; shares compounds with Rpn11 block; bovine thrombin cleavage of Ub4-pepOG; inhibition, % at 20 µM; 1,900 compounds, 13% hits;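 active = mean inhibition at least 40% at 20 µM, or signal 3 deviations below plate average, so some actives read negative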;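 note: plate controls were thrombin with DMSO for no effect and buffer wells lacking thrombin for full effect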
CSN deneddyl val – Csn5 deneddylation inhibitors, confirmation, biochemical, fluorescence polarization, single concentration, SCF-Nedd8OG substrate. shares compounds with CSN inh. Csn5 deneddylation of SCF-Nedd8OG, 90 min. inhibition, % at 16.6 µM. 540 compounds, 62% hits. AID 720654, 2013; in the data active = inhibition above about 50%;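 note: 0% = DMSO with enzyme and 100% = no enzyme wells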
MMP-2 counter-2 – MMP-2 protease inhibition counter-screen, confirmation, counter-screen for CSN deneddylation inhibitor project, biochemical, fluorescence, single concentration. shares compounds with CSN inh. recombinant MMP-2, FRET substrate fluorescence, 60 min. inhibition, % at 16.6 µM. 540 compounds, 33% hits;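 active = corrected plate-normalized z-score of 5 or more, or -5 or less, or inhibition of 15% or more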;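 note: plate controls were DMSO wells with enzyme for no effect and buffer wells lacking MMP-2 for full effect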
Thrombin cntr – counter-screen for CSN deneddylation inhibitors: bovine thrombin inhibition; shares compounds with CSN inh; bovine thrombin cleavage of Ub4-pepOG, fluorescence polarization; inhibition, % at 16.6 µM; 540 compounds, 49% hits;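 active = inhibition at or above a set limit, with a fluorescence interference ratio between 0.5 and a set maximum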
An asterisk follows results filed as active. Cut-off read from the data, not from the text of the source, unless noted: active = inhibition above about 40%; inactive = the rest.

What do the screens show for `COc1cccc(/C=N/NC(=O)c2c(C)nc3ccc(Br)cn23)c1O`?
HNF4A DNA FP: 4; Rpn11 block: inactive; SENP1 inh: -25; UBC9 SUMO inh: 1; CSN inh: 45*; TPT1 inhibitor: 31*; caTPT1 confirm: 43*; RNase T1 counter: 46*; CSN deneddyl val: 6; MMP-2 counter-2: 2; Thrombin cntr: -18

What do the screens show for `N#C/C(=C/c1cc(Cl)c(O)c(Cl)c1)C(=O)N1CCCCC1`?
HNF4A DNA FP: 4; Rpn11 block: inactive; SENP1 inh: -99; UBC9 SUMO inh: 12; CSN inh: -4; TPT1 inhibitor: -1

How did COc1cc(/C=C2\SC(=S)N(NC(=O)c3ccc(O)cc3)C2=O)ccc1O do in these assays?
HNF4A DNA FP: 50*; SENP1 inh: 13; UBC9 SUMO inh: -6; CSN inh: 50*; TPT1 inhibitor: 35*; caTPT1 confirm: 39*; RNase T1 counter: 52*; CSN deneddyl val: 53*; MMP-2 counter-2: 2; Thrombin cntr: 65*

What do the screens show for `COc1cc(N2CCCC2)c(OC)cc1/C=C(/C#N)c1ccc(Br)cc1`?
HNF4A DNA FP: 113; SENP1 inh: -28; UBC9 SUMO inh: 8; CSN inh: 60*; TPT1 inhibitor: 104*; caTPT1 confirm: 130*; RNase T1 counter: 147*; CSN deneddyl val: 90*; MMP-2 counter-2: -7; Thrombin cntr: 22*

What do the screens show for `Cc1ccc2nc(/C(C#N)=C\c3ccc([N+](=O)[O-])o3)[nH]c2c1`?
HNF4A DNA FP: 103; Rpn11 block: active; SENP1 inh: -23; UBC9 SUMO inh: 4; CSN inh: 52*; TPT1 inhibitor: 55*; caTPT1 confirm: 47*; RNase T1 counter: 59*; Rpn11 confirm: 12; MMP-2 counter-1: -18; Thrombin FP: 19; CSN deneddyl val: 30; MMP-2 counter-2: 18*; Thrombin cntr: 44*

How did COc1ccccc1-c1cc2nc(NCCc3ccncc3)ccn2n1 do in these assays?
HNF4A DNA FP: -3; Rpn11 block: inactive; SENP1 inh: -5; CSN inh: 4

Results for CC(=O)NN1C(=O)/C(=C\c2ccc(O)cc2)SC1=S ?
HNF4A DNA FP: 82*; SENP1 inh: 55*; UBC9 SUMO inh: 10; CSN inh: 96*; TPT1 inhibitor: 37*; caTPT1 confirm: 41*; RNase T1 counter: 48*; CSN deneddyl val: 39; MMP-2 counter-2: -5; Thrombin cntr: 73*

How did Cc1ccc(CC(=O)N/N=C/c2ccc(OC(=O)c3ccc([N+](=O)[O-])cc3)cc2)cc1 do in these assays?
HNF4A DNA FP: -6; Rpn11 block: inactive; SENP1 inh: 3; UBC9 SUMO inh: 0; CSN inh: -13; TPT1 inhibitor: -4

What do the screens show for `COc1ccccc1N=C1NC(=O)/C(=C/c2ccc(N(C)C)cc2)S1`?
HNF4A DNA FP: 144; SENP1 inh: -24; UBC9 SUMO inh: -4; CSN inh: 41*; TPT1 inhibitor: 119*; caTPT1 confirm: 131*; RNase T1 counter: 125*; CSN deneddyl val: 153*; MMP-2 counter-2: -25*; Thrombin cntr: 21*

How did O=C(Nc1ccc(N2CCCC2)cc1)c1ccc(Cl)cc1Cl do in these assays?
HNF4A DNA FP: 3; Rpn11 block: inactive; SENP1 inh: 3; UBC9 SUMO inh: 20; CSN inh: -5; TPT1 inhibitor: -2

Results for O=C1/C(=C\c2ccc(O)cc2)SC(=S)N1/N=C/c1ccc(O)cc1 ?
HNF4A DNA FP: 106*; SENP1 inh: 77*; UBC9 SUMO inh: 13; CSN inh: 94*; TPT1 inhibitor: 65*; caTPT1 confirm: 62*; RNase T1 counter: 68*; CSN deneddyl val: 38; MMP-2 counter-2: -23; Thrombin cntr: 86*
